Assay results collected from several papers.
pIC50: −log10 of the molar value. In brackets after ≈: the same amount, converted by molar mass.

SMILES | target or system | assay | test system | setting | quantity | value
N#C[Se]CCCCOc1ccc2c(-c3ccccc3)cc(=O)oc2c1 | HeLa | cell growth or viability, SRB | – | – | GI50 | 23 µM
N.N.[Cl][Pt][Cl] | SU-DHL-6 | cell growth or viability, ATP luminescence | – | 10 µM, 72 h | inhibition | 100%
C[S+]([O-])CCCCN=C=S (stereo not drawn) | HDFa | cell growth or viability, MTT | – | 24 h | pIC50 | 4.30
Cc1ccc(C=NNC(=S)N[N+](=O)[O-])cc1 | Leishmania major | parasite growth, MTT | – | 72 h, promastigote | pIC50 | 3.46
CN[C@H](CC(C)C)C(=O)N[C@H]1C(=O)N[C@@H](CC(N)=O)C(=O)N[C@H]2C(=O)N[C@H]3C(=O)N[C@H](C(=O)N[C@H](C(=O)O)c4cc(O)cc(O)c4-c4cc3ccc4O)[C@H](O)c3ccc(c(Cl)c3)Oc3cc2cc(c3O[C@@H]2O[C@H](CO)[C@@H](O)[C@H](O)[C@H]2O[C@H]2C[C@](C)(N)[C@H](O)[C@H](C)O2)Oc2ccc(cc2Cl)[C@H]1O | Enterococcus faecalis | microbial growth | VRE | drug-resistant strain | MIC | 64 µg/mL (≈ 44.2 µM)
O=c1[nH]c(=O)n([C@@H]2O[C@H](COCc3ccccc3)[C@@H](OCc3ccccc3)[C@H](OCc3ccccc3)[C@H]2I)cc1F | Japanese encephalitis virus | viral replication, inhibitor, ELISA | Vero | – | pIC50 | 5.30
O=[N+]([O-])NC(=S)NN=Cc1ccc(F)cc1 | Leishmania major | parasite growth | J774.A1 | 72 h, intracellular, amastigote | pIC50 | 4.12
C#Cc1ccc(O)c(C=NNC(=O)c2ccc(Br)cc2Br)c1 | Aspergillus fumigatus | microbial growth | – | 48 h, pH 6.5 | MIC80 | 2 µg/mL (≈ 4.74 µM)
O=[N+]([O-])NC(=S)NN=Cc1ccc(Br)cc1 | Leishmania major | parasite growth, MTT | – | 72 h, promastigote | pIC50 | 3.36
C#Cc1ccc(O)c(C=NNC(=O)c2ccc(COC)cc2)c1 | Aspergillus fumigatus | microbial growth | – | 48 h, pH 6.5 | MIC80 | 1 µg/mL (≈ 3.24 µM)
Nc1ccn([C@@H]2O[C@H](COCc3ccccc3)[C@@H](OCc3ccccc3)[C@H](OCc3ccccc3)[C@H]2I)c(=O)n1 | Japanese encephalitis virus | viral replication, inhibitor, ELISA | Vero | – | pIC50 | < 4.70
C#Cc1cccc(O)c1C=NNC(=O)c1ccc(COC)cc1 | Aspergillus fumigatus | microbial growth | – | 48 h, pH 6.5 | MIC80 | > 16 µg/mL
CC[C@H](C)[C@H](NC(=O)[C@@H]1CCCN1C(=O)[C@H](CCC(=O)O)NC(=O)[C@H](CC(C)C)NC(=O)[C@@H](N)C(C)C)C(=O)N[C@@H](CC(C)C)C(=O)N[C@@H](Cc1c[nH]cn1)C(=O)N[C@@H](CO)C(=O)N[C@H](C(=O)O)[C@@H](C)OP(=O)(O)O | HeLa | cell growth or viability, MTT | – | 72 h | pIC50 | 6.09
C#Cc1cccc(C=NNC(=O)c2ccc(Br)cc2)c1O | Aspergillus fumigatus | microbial growth | – | 48 h, pH 6.5 | MIC80 | 4 µg/mL (≈ 11.7 µM)
N#C[Se]Cc1cc(=O)oc2cc(O)ccc12 | HeLa | cell growth or viability, SRB | – | – | GI50 | 20 µM
